{"source": "ChEMBL document CHEMBL2439985", "about": "“Multifunctional cyclic D,L-α-peptide architectures stimulate non-insulin dependent glucose uptake in skeletal muscle cells and protect them against oxidative stress” (J Med Chem, 2013)", "key": {"L6 [1]": {"test_system": "L6", "assay": "Antiapoptotic activity in rat L6 cells assessed as suppression of 23.5 mM D-glucose-induced JNK-46 phosphorylation at 25 uM after 8 hrs by Western blot analysis", "type": "functional, cell-based", "procedure,_shortened": "(§1)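 L6 myotubes held 7 days in 23.5 mM glucose medium, then exposed to peptide for 8 h or ALA for 3 h. Whole-cell lysates were made in ice-cold lysis buffer, and 5−60 μg protein was run on 10−12% SDS-PAGE. Blots were probed for total and phosphorylated JNK (p-54, p-46) and α-tubulin. Band densities were normalized to total JNK. Two-tailed Student's t test.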"}, "[2]": {"biological_target": "T1, Solute carrier family 2, facilitated glucose transporter member 4 (Homo sapiens) (UniProt P14672)", "T1 sequence (whole entry)": "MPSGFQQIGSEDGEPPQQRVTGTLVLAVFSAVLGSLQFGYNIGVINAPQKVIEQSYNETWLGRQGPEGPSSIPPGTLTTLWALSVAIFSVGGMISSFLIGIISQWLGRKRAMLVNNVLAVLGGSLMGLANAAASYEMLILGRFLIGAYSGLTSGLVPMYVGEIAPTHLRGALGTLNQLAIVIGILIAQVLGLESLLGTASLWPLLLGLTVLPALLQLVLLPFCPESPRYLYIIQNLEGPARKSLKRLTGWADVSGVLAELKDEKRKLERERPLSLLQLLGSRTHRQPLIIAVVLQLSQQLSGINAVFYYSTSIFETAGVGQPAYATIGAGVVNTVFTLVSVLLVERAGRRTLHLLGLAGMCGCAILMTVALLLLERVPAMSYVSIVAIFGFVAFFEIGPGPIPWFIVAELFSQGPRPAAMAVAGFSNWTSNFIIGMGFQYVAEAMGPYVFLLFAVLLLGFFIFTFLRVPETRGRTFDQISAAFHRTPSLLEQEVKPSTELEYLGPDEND", "assay": "Induction of human myc epitope-tagged GLUT4 translocation to plasma membrane overexpressed in rat L6 cells at 25 uM after 8 hrs by immunocolorimetric analysis in presence of 23.5 mM D-glucose relative to insulin", "type": "cell-based", "procedure,_shortened": "(§2)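 L6 myotubes overexpressing GLUT1myc or GLUT4myc were held 9 h in serum-free αMEM with 0.5% BSA and 23.5 mM glucose. They received peptide (25 μM) or 0.1% DMSO over the last 8 h, and insulin (100 nM) or ALA (2 mM) over the last 30 min. Live cells were labelled with anti-c-Myc (1:200) and fixed in 3% formaldehyde. HRP anti-rabbit IgG (1:2000) and OPD were added, and absorbance was read at 492 nm.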"}, "L6 [3]": {"test_system": "L6", "assay": "Effect on human myc epitope-tagged total GLUT1 level overexpressed in rat L6 cells at 25 uM after 8 hrs by Western blotting analysis", "type": "functional, cell-based", "procedure,_shortened": "(§3)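 Whole-cell lysates of GLUT1myc- or GLUT4myc-overexpressing L6 myotubes were made after the same treatments as in the surface assay. Western blots were run for total transporter content.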"}, "L6 [4]": {"test_system": "L6", "assay": "Antihyperglycemic activity in rat L6 cells assessed as increase in [3H]dGlc uptake at 25 uM after 6 to 12 hrs by liquid scintillation counting analysis", "type": "functional, cell-based"}, "L6 [5]": {"test_system": "L6", "assay": "Antioxidant activity in rat L6 cells assessed as trolox equivalents of ABTS free radical scavenging activity at 25 uM after 12 hrs by ELISA reader analysis in presence of 23.5 mM D-glucose", "type": "functional, cell-based", "procedure,_shortened": "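L6 myotubes in αMEM with 2% FCS and 5.5 or 23.5 mM glucose were treated with peptide (25 μM, 12 h) or ALA (2 mM, 2 h), vehicle 0.1% DMSO. Cells were lysed (Tris pH 7.5, NaCl, NP-40) through three freeze-thaw cycles and centrifuged. Lysates were assayed for metmyoglobin/H2O2-driven ABTS•+ formation. Results are Trolox equivalents per mg protein from a Trolox standard curve, with protein by Bradford.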"}, "L6 [6]": {"test_system": "L6", "assay": "Effect on human myc epitope-tagged total GLUT4 level overexpressed in rat L6 cells at 25 uM after 8 hrs by Western blotting analysis", "type": "functional, cell-based", "procedure,_shortened": "as §3"}, "[7]": {"assay": "Antioxidant activity assessed as inhibition of H2O2-induced hydroxyl radical formation by EPR spectroscopic analysis in presence of Fe2+", "type": "functional", "procedure,_shortened": "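Hydroxyl radicals came from a Fenton reaction: H2O2 (10 mM), FeSO4·7H2O (10 mM) and DMPO spin trap (40 mM), with peptide at 1−1000 μM. Samples were diluted in 15 mM phosphate buffer, pH 7.4, and read immediately by EPR. The spin-adduct signal was integrated.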"}, "L6 [8]": {"test_system": "L6", "assay": "Effect on total GLUT1 level in rat L6 cells at 25 uM after 8 hrs by Western blotting analysis", "type": "functional, cell-based"}, "L6 [9]": {"test_system": "L6", "assay": "Antihyperglycemic activity in rat L6 cells assessed as increase in [3H]dGlc uptake at 5 uM after 12 hrs by liquid scintillation counting analysis", "type": "functional, cell-based", "procedure,_shortened": "(§4)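 Differentiated L6 myotubes were preincubated 24 h in αMEM with 2% FCS and 5.5 or 23.5 mM D-glucose, then switched to FCS-free medium with 0.5% BSA 4 h before the assay. Peptide was given for 12 h or ALA for 30 min, vehicle 0.1% DMSO. After PBS rinses, cells took up 0.1 mM dGlc plus [3H]dGlc (1.3 μCi mL−1) for 5 min at room temperature. Cells were lysed in 0.1% SDS and counted by scintillation. Uptake is expressed as % of the DMSO basal rate.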"}, "L6 [10]": {"test_system": "L6", "assay": "Cytoprotective activity in rat L6 cells assessed as increase in glucose oxidase-reduced cell survival at 25 uM incubated for 12 hrs prior to glucose oxidase challenge measured after 5 hrs by MTT assay in presence of 23.5 mM D-glucose", "type": "functional, cell-based", "procedure,_shortened": "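L6 myotubes were kept 7 days in 23.5 mM glucose. They were pretreated with peptide (25 μM, 12 h) or ALA (2 mM, 30 min), vehicle 0.1% DMSO, at 37 °C. Glucose oxidase (50 mU mL−1) was then added for 5 h to generate H2O2. Viability was read by MTT.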"}, "L6 [11]": {"test_system": "L6", "assay": "Effect on total GLUT4 level in rat L6 cells at 25 uM after 8 hrs by Western blotting analysis", "type": "functional, cell-based"}, "L6 [12]": {"test_system": "L6", "assay": "Antiapoptotic activity in rat L6 cells assessed as suppression of 23.5 mM D-glucose-induced JNK-54 phosphorylation at 25 uM after 8 hrs by Western blot analysis", "type": "functional, cell-based", "procedure,_shortened": "as §1"}, "L6 [13]": {"test_system": "L6", "assay": "Potency index, ratio of compound activity to ALA activity for increase in [3H]dGlc uptake in rat L6 cells", "type": "functional", "procedure,_shortened": "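L6 myotubes (differentiated in αMEM, 2% FCS) preincubated 24 h in 23.5 mM D-glucose, then 4 h serum-free with 0.5% BSA. Peptide at increasing concentrations for 12 h, or ALA 2 mM for 30 min; vehicle 0.1% DMSO. Uptake: 0.1 mM dGlc plus [3H]dGlc 1.3 μCi/mL in PBS pH 7.4, 5 min RT; SDS lysis, scintillation counting, % of vehicle basal. Ratio compares concentrations giving similar uptake.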"}, "L6 [14]": {"test_system": "L6", "assay": "Antihyperglycemic activity in rat L6 cells assessed as increase in [3H]dGlc uptake after 12 hrs by liquid scintillation counting analysis", "type": "functional, cell-based", "procedure,_shortened": "as §4"}, "[15]": {"assay": "Potency index, ratio of Histidine EC50 to compound EC50 for inhibition of H2O2-induced ROS production", "type": "functional"}, "[16]": {"assay": "Antioxidant activity assessed as inhibition of H2O2-induced hydroxyl radical formation by EPR spectroscopic analysis in absence of Fe2+", "type": "functional"}, "[17]": {"biological_target": "T2, Solute carrier family 2, facilitated glucose transporter member 1 (Homo sapiens) (UniProt P11166)", "T2 sequence (whole entry)": "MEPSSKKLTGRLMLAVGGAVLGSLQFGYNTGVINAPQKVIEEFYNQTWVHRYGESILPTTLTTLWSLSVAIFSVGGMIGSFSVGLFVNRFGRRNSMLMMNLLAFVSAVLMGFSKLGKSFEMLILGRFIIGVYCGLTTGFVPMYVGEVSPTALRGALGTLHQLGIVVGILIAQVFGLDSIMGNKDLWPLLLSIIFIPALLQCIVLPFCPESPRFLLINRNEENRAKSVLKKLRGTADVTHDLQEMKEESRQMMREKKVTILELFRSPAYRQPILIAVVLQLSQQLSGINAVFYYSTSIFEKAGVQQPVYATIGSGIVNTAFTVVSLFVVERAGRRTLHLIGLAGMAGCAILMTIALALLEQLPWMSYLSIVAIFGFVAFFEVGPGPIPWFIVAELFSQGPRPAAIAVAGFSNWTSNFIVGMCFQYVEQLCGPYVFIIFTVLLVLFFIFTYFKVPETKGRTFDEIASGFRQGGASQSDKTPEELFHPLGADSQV", "assay": "Induction of human myc epitope-tagged GLUT1 translocation to plasma membrane overexpressed in rat L6 cells at 25 uM after 8 hrs by immunocolorimetric analysis in presence of 23.5 mM D-glucose", "type": "cell-based", "procedure,_shortened": "as §2"}, "[18]": {"assay": "Antioxidant activity assessed as inhibition of H2O2-induced ROS production by DCFH assay", "type": "functional", "procedure,_shortened": "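DCFH oxidation assay: H2O2 (0.5 mM) was incubated with DCFH with or without the test agent, and the DCF formed was read fluorometrically. Free His and Trolox served as controls.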"}, "[19]": {"assay": "Induction of self-assembly of the compound in phosphate buffer at 100 uM after 2 days by uranyl acetate staining-based TEM analysis", "type": "physicochemical", "conditions": "48 h", "procedure,_shortened": "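Peptide (100 μM) was aged 2 days in phosphate buffer and negatively stained 30 s with 2% uranyl acetate. Nanotube formation was examined by TEM at 120 kV.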"}, "[20]": {"assay": "Drug degradation in H2O2 solution at 2.7 mM after 1 month by HPLC/MS/NMR analysis in presence of Fe2+", "type": "physicochemical", "conditions": "H2O2 solution with Fe2+; read-out: Drug degradation"}}, "note": "pEC50: −log10 of the molar value. The source made the active and inactive calls. The calls are words filed in the database; no cut-off is given here.", "data": [{"compound": "NCCCC[C@H]1NC(=O)[C@H](Cc2c[nH]cn2)NC(=O)[C@@H](Cc2c[nH]c3ccccc23)NC(=O)[C@H](Cc2c[nH]c3ccccc23)NC(=O)[C@@H](Cc2c[nH]cn2)NC(=O)[C@H](Cc2c[nH]cn2)NC(=O)[C@@H](Cc2c[nH]cn2)NC(=O)[C@H](Cc2c[nH]cn2)NC1=O", "values": [{"measurement": "Activity", "setting": "L6 [1]", "result": "Active"}, {"measurement": "Activity", "setting": "[2]", "result": 60, "unit": "%"}, {"measurement": "Activity", "setting": "L6 [3]", "result": "inactive"}, {"measurement": "Activity", "setting": "L6 [4]", "result": "Active"}, {"measurement": "Activity", "setting": "L6 [5]", "result": "Active"}, {"measurement": "Activity", "setting": "L6 [6]", "result": "inactive"}, {"measurement": "inhibition", "setting": "[7]", "result": "Dose-dependent effect"}, {"measurement": "Activity", "setting": "L6 [8]", "result": "inactive"}, {"measurement": "Activity", "setting": "L6 [9]", "result": "Active"}, {"measurement": "Activity", "setting": "L6 [10]", "result": "Active"}, {"measurement": "Activity", "setting": "L6 [11]", "result": "inactive"}, {"measurement": "Activity", "setting": "L6 [12]", "result": "Active"}, {"measurement": "Ratio", "setting": "L6 [13]", "result": 80}, {"measurement": "Activity", "setting": "L6 [14]", "result": "Dose-dependent effect"}, {"measurement": "Ratio EC50", "setting": "[15]", "result": 15}, {"measurement": "inhibition", "setting": "[16]", "result": "Active"}, {"measurement": "Activity", "setting": "[17]", "result": "Active"}]}, {"compound": "N[C@@H](Cc1c[nH]cn1)C(=O)O", "note": "[HISTIDINE]", "values": [{"measurement": "pEC50", "setting": "[18]", "result": 5.22}, {"measurement": "pEC50", "setting": "[7]", "result": 4.00}]}, {"compound": "NCCCC[C@H]1NC(=O)[C@H](Cc2c[nH]cn2)NC(=O)[C@@H](Cc2c[nH]cn2)NC(=O)[C@H](Cc2c[nH]cn2)NC(=O)[C@@H](Cc2c[nH]cn2)NC(=O)[C@H](Cc2c[nH]c3ccccc23)NC(=O)[C@@H](Cc2c[nH]c3ccccc23)NC(=O)[C@H](Cc2c[nH]cn2)NC1=O", "values": [{"measurement": "pEC50", "setting": "[18]", "result": 6.40}, {"measurement": "Activity", "setting": "[19]", "result": "Active"}, {"measurement": "pEC50", "setting": "[7]", "result": 5.52}, {"measurement": "degraded at 730.5 h", "setting": "[20]", "result": "< 5", "unit": "%"}]}, {"compound": "NCCCC[C@H]1NC(=O)[C@H](Cc2c[nH]cn2)NC(=O)[C@@H](Cc2c[nH]c3ccccc23)NC(=O)[C@H](Cc2c[nH]c3ccccc23)NC(=O)[C@@H](Cc2c[nH]cn2)NC(=O)[C@H](Cc2c[nH]cn2)NC(=O)[C@@H](Cc2c[nH]cn2)NC(=O)[C@H](CO)NC1=O", "values": [{"measurement": "pEC50", "setting": "[18]", "result": 6.70}, {"measurement": "Ratio EC50", "setting": "[15]", "result": 30}]}]}
